Experimental data as given in ChEMBL document CHEMBL1145052, “Design and synthesis of novel pyridoxine 5'-phosphonates as potential antiischemic agents” (J Med Chem, 2003).
Each block holds one molecule with its values, some of them ahead of it.

Legend:
[1] = organism: Rattus norvegicus; assay: Fatty acid oxidation was measured using [3H]- palmitate in perfusing rat heart; assay type: functional
Outline: (§1)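 Isolated, spontaneously beating rat hearts under aerobic perfusion for 60 min. Test agents perfused at 1 mM, DCA positive control at 3 mM, untreated controls; n = 6 hearts per group. [3H]-palmitate and [14C]-glucose perfused together to measure fatty acid and glucose oxidation simultaneously.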

[2] = system: Rattus norvegicus; assay: Ability of compound to reduce the infarct size in rat administered via bolus at 0.02 mmol/kg; assay type: functional
Outline: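 Male Wistar rats, carotid artery and jugular vein cannulated, LAD snare placed, 30 min stabilization. Bolus injection 0.02 mmol/kg given 5 min before LAD occlusion; saline infusion controls. 25 min ischemia, 2 h reperfusion. Area at risk delineated with Evans blue (2% w/v). AR pieces stained with NBT (0.5 mg/mL) for 40 min at 37 °C. Infarct size expressed as % of AR.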

[3] = organism: Rattus norvegicus; assay: Glucose oxidation was measured using [C14] Glucose in perfusing rat heart; assay type: functional; outline: as §1
[4] = organism: Rattus norvegicus; assay: Inhibitory activity against ATP receptor in isolated perfused rat heart

SMILES: Cc1ncc2c(c1O)COC2(O)C(F)(F)P(=O)(O)O (centres undefined)
Activity [1]: 414 | Reduction [2]: 46% | Activity [3]: 2339

SMILES: Cc1ncc(C(O)P(=O)(O)O)c(O)c1O (centres undefined)
Reduction [2]: 19%

Activity [4]: 10 µM
SMILES: Cc1ncc(COP(=O)(O)O)c(C=O)c1O [PYRIDOXAL PHOSPHATE ANHYDROUS]
Activity [1]: 398 | Reduction [2]: 33% | Activity [3]: 2253

SMILES: Cc1ncc(CP(=O)(O)O)c(O)c1O
Reduction [2]: 20%
